Experimental data as given in ChEMBL document CHEMBL2407018, “Luteolin suppresses the differentiation of THP-1 cells through the Inhibition of NOX2 mRNA expression and the membrane translocation of p47phox” (J Nat Prod, 2013).
Calls of active or inactive are those of the source. The calls are words filed in the database; no cut-off is given here.

How the values were obtained:
[1] = target: T1, NADPH oxidase 2 (Homo sapiens) (UniProt P04839); experiment: Inhibition of NOX2 in human THP1 cells assessed as suppression of TPA-induced cell adhesion at 20 uM incubated for 1 hr prior to TPA challenge measured after 24 hrs by microscopic analysis; format: cell-based; settings: THP-1
T1 sequence (whole entry): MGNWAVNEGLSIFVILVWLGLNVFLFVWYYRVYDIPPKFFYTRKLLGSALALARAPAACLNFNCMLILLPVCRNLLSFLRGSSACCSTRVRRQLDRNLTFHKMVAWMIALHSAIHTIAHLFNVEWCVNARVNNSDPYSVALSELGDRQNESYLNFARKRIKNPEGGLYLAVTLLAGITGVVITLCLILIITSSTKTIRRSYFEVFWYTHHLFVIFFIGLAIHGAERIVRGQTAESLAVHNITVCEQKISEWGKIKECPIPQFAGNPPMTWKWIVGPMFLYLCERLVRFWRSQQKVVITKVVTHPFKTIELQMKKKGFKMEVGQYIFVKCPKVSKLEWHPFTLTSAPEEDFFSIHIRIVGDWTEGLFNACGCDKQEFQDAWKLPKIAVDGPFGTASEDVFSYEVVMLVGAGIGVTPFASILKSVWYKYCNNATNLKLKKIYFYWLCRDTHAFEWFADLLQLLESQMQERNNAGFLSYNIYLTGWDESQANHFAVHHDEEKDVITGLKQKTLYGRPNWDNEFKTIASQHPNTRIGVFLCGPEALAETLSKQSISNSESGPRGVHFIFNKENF
Outline: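 THP-1 cells at 2 × 10^6 per 3.5 cm dish in RPMI1640 with 10% FCS. Exposed to compound for 1 h, then to 100 nM TPA for 24 h. Dishes washed three times with PBS and the remaining adherent cells inspected by microscope.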

[2] = target: T1, NADPH oxidase 2 (Homo sapiens); experiment: Inhibition of NOX2 in human THP1 cells assessed as downregulation of TPA-induced CD36 mRNA expression at 20 uM incubated for 1 hr prior to TPA challenge measured after 24 hrs by RT-PCR analysis; format: cell-based; settings: THP-1
Outline: (§1)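 THP-1 cells grown in RPMI1640 with 10% heat-inactivated FCS and penicillin/streptomycin at 37 °C, 5% CO2. Seeded at 2 × 10^6 cells per 3.5 cm dish. Compound added 1 h before 100 nM TPA for 24 h. Cells scraped, washed in cold PBS, lysed in TRIzol for total RNA. Transcripts measured by RT-PCR and normalized to 18s rRNA.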

[3] = target: T1, NADPH oxidase 2 (Homo sapiens); experiment: Inhibition of NOX2 in human THP1 cells assessed as downregulation of TPA-induced CD14 mRNA expression at 20 uM incubated for 1 hr prior to TPA challenge measured after 24 hrs by RT-PCR analysis; format: cell-based; settings: THP-1; outline: as §1
[4] = target: T1, NADPH oxidase 2 (Homo sapiens); experiment: Inhibition of NOX2 in human THP1 cells assessed as downregulation of TPA-induced CD11b mRNA expression at 20 uM incubated for 1 hr prior to TPA challenge measured after 24 hrs by RT-PCR analysis; format: cell-based; settings: THP-1; outline: as §1
[5] = target: T1, NADPH oxidase 2 (Homo sapiens); experiment: Inhibition of NOX2 in human THP1 cells assessed as suppression of TPA-induced membrane translocation of p47phox at 20 uM incubated for 1 hr prior to TPA challenge measured after 12 hrs by Western blot analysis; format: cell-based; settings: THP-1
Outline: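 Cells pretreated 1 h, then 100 nM TPA for 12 h. Lysed in digitonin buffer B (pH 7.5); after 12000g for 15 min the pellet was solubilized in buffer B with 1% Triton X-100 to give the membrane fraction. 20 μg protein run on 12% SDS-PAGE, blotted for p47phox.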

THP-1 [6] = experiment: Downregulation of TPA-induced NOX2 mRNA expression in human THP1 cells at 20 uM incubated for 1 hr prior to TPA challenge measured after 24 hrs by RT-PCR analysis; format: functional, cell-based
Outline: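 THP-1 cells in RPMI1640 with 10% FCS, 2 × 10^6 cells per 3.5 cm dish, pretreated 1 h, then 100 nM TPA for 24 h. Total RNA extracted in TRIzol, NOX2 measured by RT-PCR and normalized to 18s rRNA.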

[7] = target: T1, NADPH oxidase 2 (Homo sapiens); experiment: Inhibition of NOX2 in human THP1 cells assessed as suppression of TPA-induced intracellular ROS accumulation at 20 uM incubated for 1 hr prior to TPA challenge measured after 24 hrs by flow cytometric analysis; format: cell-based; settings: THP-1
Outline: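 THP-1 cells pretreated 1 h, then 100 nM TPA for 24 h. Cells scraped, stained 20 min with 10 μM carboxy-H2DCFDA in PBS with […] in a 5% CO2 incubator, and washed three times in ice-cold PBS. DCF fluorescence read by flow cytometry.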

THP-1 [8] = experiment: Inhibition of TPA-induced MEK/ERK phosphorylation in human THP1 cells at 20 uM incubated for 1 hr prior to TPA challenge measured after 15 mins by Western blot analysis; format: cell-based
Outline: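 THP-1 cells pretreated 1 h, then 100 nM TPA for 15 min. Lysed in buffer A (Tris pH 7.4 with phosphatase inhibitors, 1% Triton X-100). 20 μg protein run on 12% SDS-PAGE and PVDF, probed for phospho- and total MEK and ERK (1:1000) with biotin secondary and ABC detection.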

[9] = target: T1, NADPH oxidase 2 (Homo sapiens); experiment: Inhibition of NOX2 in human THP1 cells assessed as downregulation of TPA-induced CD36 mRNA expression at 0.2 to 2 uM incubated for 1 hr prior to TPA challenge measured after 24 hrs by RT-PCR analysis; format: cell-based; settings: THP-1
Outline: (§2)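 THP-1 cells, 2 × 10^6 per 3.5 cm dish, pretreated 1 h with 0.2, 2 or 20 μM, then 100 nM TPA for 24 h. Cells scraped and washed in cold PBS, TRIzol RNA extracted. CD11b, CD14 and CD36 transcripts measured by RT-PCR and normalized to 18s rRNA.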

[10] = target: T1, NADPH oxidase 2 (Homo sapiens); experiment: Inhibition of NOX2 in human THP1 cells assessed as downregulation of TPA-induced CD14 mRNA expression at 0.2 to 2 uM incubated for 1 hr prior to TPA challenge measured after 24 hrs by RT-PCR analysis; format: cell-based; settings: THP-1; outline: as §2
[11] = target: T1, NADPH oxidase 2 (Homo sapiens); experiment: Inhibition of NOX2 in human THP1 cells assessed as downregulation of TPA-induced CD11b mRNA expression at 0.2 to 2 uM incubated for 1 hr prior to TPA challenge measured after 24 hrs by RT-PCR analysis; format: cell-based; settings: THP-1; outline: as §2

Structure (SMILES)	inhibition [1]	inhibition [2]	inhibition [3]	inhibition [4]	inhibition [5]	Activity (THP-1 [6])	inhibition [7]	inhibition (THP-1 [8])	inhibition [9]	inhibition [10]	inhibition [11]
O=c1cc(-c2ccc(O)cc2)oc2cc(O)cc(O)c12	Active	Active	Active	Active	–	–	–	–	–	–	–
O=c1cc(-c2ccc(O)c(O)c2)oc2cc(O)cc(O)c12	Active	Active	Active	Active	Active	Active	Active	inactive	inactive	inactive	inactive
O=c1cc(-c2ccccc2)oc2cc(O)cc(O)c12	Active	Active	Active	Active	–	–	–	–	–	–	–
O=c1cc(-c2cc(O)c(O)c(O)c2)oc2cc(O)cc(O)c12	inactive	inactive	inactive	inactive	inactive	inactive	–	–	–	–	–
